Measurements: ChEMBL document CHEMBL4339192, “De Novo Designed Amphipathic α-Helical Antimicrobial Peptides Incorporating Dab and Dap Residues on the Polar Face To Treat the Gram-Negative Pathogen, Acinetobacter baumannii” (J Med Chem, 2019)
≈ marks a conversion by molar mass, not a printed value. Where a SMILES comes first, the peptide text is derived from it. [ ]: non-standard residue; d: D form. Dap = NC[C@H](N)C(=O)O

Columns and labels:
[1] = test system: Acinetobacter baumannii; experiment: Antibacterial activity against Acinetobacter baumannii isolate 1021371 measured after 24 hrs by microtiter dilution method; assay type: functional; conditions: isolate 1021371, 24 h
How it was run: (§1)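 Broth microdilution in Mueller-Hinton (MH) medium. […] Plates were incubated 24 h at 37 °C. MIC was the lowest peptide concentration that inhibited growth, based on three sets of replicates.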

[2] = test system: Acinetobacter baumannii; experiment: Antibacterial activity against Acinetobacter baumannii isolate 1035794 measured after 24 hrs by microtiter dilution method; assay type: functional; conditions: isolate 1035794, 24 h; how it was run: as §1
[3] = test system: Acinetobacter baumannii; experiment: Ratio of MIC for Acinetobacter baumannii 649 measured in presence of 25% human serum to MIC for Acinetobacter baumannii 649 in absence of 25% human serum; assay type: functional
How it was run: (§2)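 Blood strain 649 was tested by MH broth microdilution with and without 25% (v/v) human serum added to the medium. The test used a final inoculum of 5 × 10^5 cfu/mL and incubation at 37 °C. The ratio is the MIC in serum over the MIC in MH alone.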

[4] = test system: Acinetobacter baumannii; experiment: Antibacterial activity against Acinetobacter baumannii isolate 981650 measured after 24 hrs by microtiter dilution method; assay type: functional; conditions: isolate 981650, 24 h; how it was run: as §1
[5] = test system: Acinetobacter baumannii; experiment: Antibacterial activity against Acinetobacter baumannii isolate 964304 measured after 24 hrs by microtiter dilution method; assay type: functional; conditions: isolate 964304, 24 h; how it was run: as §1
[6] = test system: Acinetobacter baumannii; experiment: Antibacterial activity against Acinetobacter baumannii isolate 963618 measured after 24 hrs by microtiter dilution method; assay type: functional; conditions: isolate 963618, 24 h; how it was run: as §1
[7] = Therapeutic index, ratio of HC50 for human RBC to MIC for polymyxin B/colistin-resistant Acinetobacter baumannii M89952; assay type: toxicity; conditions: human red blood cells, read-out: TI
How it was run: (§3)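 T.I. = HC50/MIC. For HC50, peptide (quantified by amino acid analysis) was two-fold serially diluted over 12 concentrations up to 1000 μg/mL. It was incubated with 1% fresh human erythrocytes in PBS, pH 7.4, for 18 h at 37 °C. After 800g centrifugation, hemoglobin was read at 570 nm against water (100%) and no-peptide (0%) controls. HC50 came from a lysis-versus-concentration plot, average of 3 replicates.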

[8] = test system: Acinetobacter baumannii; experiment: Antibacterial activity against polymyxin B/colistin-resistant Acinetobacter baumannii M89953 measured after 24 hrs by microtiter dilution method; assay type: functional; conditions: M89953, 24 h; how it was run: as §1
[9] = test system: Acinetobacter baumannii; experiment: Antibacterial activity against Acinetobacter baumannii isolate 952654 measured after 24 hrs by microtiter dilution method; assay type: functional; conditions: isolate 952654, 24 h; how it was run: as §1
[10] = test system: Acinetobacter baumannii; experiment: Antibacterial activity against Acinetobacter baumannii isolate 1001611 measured after 24 hrs by microtiter dilution method; assay type: functional; conditions: isolate 1001611, 24 h; how it was run: as §1
[11] = test system: Acinetobacter baumannii; experiment: Antibacterial activity against Acinetobacter baumannii isolate 968886 measured after 24 hrs by microtiter dilution method; assay type: functional; conditions: isolate 968886, 24 h; how it was run: as §1
[12] = test system: Acinetobacter baumannii; experiment: Antibacterial activity against polymyxin B/colistin-resistant Acinetobacter baumannii M89941 measured after 24 hrs by microtiter dilution method; assay type: functional; conditions: M89941, 24 h; how it was run: as §1
[13] = test system: Acinetobacter baumannii; experiment: Antibacterial activity against polymyxin B/colistin-resistant Acinetobacter baumannii M89949 measured after 24 hrs by microtiter dilution method; assay type: functional; conditions: M89949, 24 h; how it was run: as §1
[14] = test system: Acinetobacter baumannii; experiment: Antibacterial activity against polymyxin B/colistin-resistant Acinetobacter baumannii M89955 measured after 24 hrs by microtiter dilution method; assay type: functional; conditions: M89955, 24 h; how it was run: as §1
[15] = test system: Acinetobacter baumannii; experiment: Antibacterial activity against Acinetobacter baumannii isolate 1035166 measured after 24 hrs by microtiter dilution method; assay type: functional; conditions: isolate 1035166, 24 h; how it was run: as §1
[16] = test system: Acinetobacter baumannii; experiment: Antibacterial activity against Acinetobacter baumannii isolate 963659 measured after 24 hrs by microtiter dilution method; assay type: functional; conditions: isolate 963659, 24 h; how it was run: as §1
[17] = test system: Acinetobacter baumannii; experiment: Antibacterial activity against polymyxin B/colistin-resistant Acinetobacter baumannii M89951 measured after 24 hrs by microtiter dilution method; assay type: functional; conditions: M89951, 24 h; how it was run: as §1
[18] = test system: Acinetobacter baumannii; experiment: Antibacterial activity against polymyxin B/colistin-resistant Acinetobacter baumannii M89952 measured after 24 hrs by microtiter dilution method; assay type: functional; conditions: M89952, 24 h; how it was run: as §1
[19] = Therapeutic index, ratio of HC50 for human RBC to MIC for polymyxin B/colistin-resistant Acinetobacter baumannii M89941; assay type: toxicity; conditions: human red blood cells, read-out: TI; how it was run: as §3
[20] = Hemolytic activity against human RBC measured after 18 hrs by spectrophotometric method; assay type: ADME, cell-based, Erythrocyte; conditions: human red blood cells (erythrocytes)
How it was run: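 Peptide (amount by amino acid analysis), two-fold serial dilutions at 12 concentrations up to 1000 μg/mL, with 1% human erythrocytes in PBS pH 7.4, 37 °C, 18 h. Unlysed cells removed by centrifugation (800g); hemoglobin read at 570 nm. Water-lysed cells = 100%, no-peptide cells = 0%. HC50 from plot of % lysis vs concentration (μM), average of 3 replicates.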

[21] = test system: Acinetobacter baumannii; experiment: Antibacterial activity against Acinetobacter baumannii isolate 9383370 measured after 24 hrs by microtiter dilution method; assay type: functional; conditions: isolate 9383370, 24 h; how it was run: as §1
[22] = test system: Acinetobacter baumannii; experiment: Antibacterial activity against Acinetobacter baumannii isolate 1007660 measured after 24 hrs by microtiter dilution method; assay type: functional; conditions: isolate 1007660, 24 h; how it was run: as §1
[23] = test system: Acinetobacter baumannii; experiment: Antibacterial activity against Acinetobacter baumannii isolate 977751 measured after 24 hrs by microtiter dilution method; assay type: functional; conditions: isolate 977751, 24 h; how it was run: as §1
[24] = test system: Acinetobacter baumannii; experiment: Antibacterial activity against Acinetobacter baumannii isolate 1010282 measured after 24 hrs by microtiter dilution method; assay type: functional; conditions: isolate 1010282, 24 h; how it was run: as §1
[25] = Therapeutic index, ratio of HC50 for human RBC to MIC for polymyxin B/colistin-resistant Acinetobacter baumannii M89949; assay type: toxicity; conditions: human red blood cells, read-out: TI; how it was run: as §3
[26] = test system: Acinetobacter baumannii; experiment: Antibacterial activity against Acinetobacter baumannii 649 measured after 24 hrs by microtiter dilution method; assay type: functional; conditions: Acinetobacter baumannii, 649, 24 h; how it was run: as §1
[27] = Therapeutic index, ratio of HC50 for human RBC to MIC for polymyxin B/colistin-resistant Acinetobacter baumannii M89955; assay type: toxicity; conditions: human red blood cells, read-out: TI; how it was run: as §3
[28] = Therapeutic index, ratio of HC50 for human RBC to MIC for polymyxin B/colistin-resistant Acinetobacter baumannii M89953; assay type: toxicity; conditions: human red blood cells, read-out: TI; how it was run: as §3
[29] = test system: Acinetobacter baumannii; experiment: Antibacterial activity against Acinetobacter baumannii isolate 1010245 measured after 24 hrs by microtiter dilution method; assay type: functional; conditions: isolate 1010245, 24 h; how it was run: as §1
[30] = test system: Acinetobacter baumannii; experiment: Antibacterial activity against Acinetobacter baumannii isolate 1002956 measured after 24 hrs by microtiter dilution method; assay type: functional; conditions: isolate 1002956, 24 h; how it was run: as §1
[31] = test system: Acinetobacter baumannii; experiment: Antibacterial activity against Acinetobacter baumannii isolate 961997 measured after 24 hrs by microtiter dilution method; assay type: functional; conditions: isolate 961997, 24 h; how it was run: as §1
[32] = test system: Acinetobacter baumannii; experiment: Antibacterial activity against polymyxin B/colistin-resistant Acinetobacter baumannii M89963 measured after 24 hrs by microtiter dilution method; assay type: functional; conditions: M89963, 24 h; how it was run: as §1
[33] = test system: Acinetobacter baumannii; experiment: Antibacterial activity against Acinetobacter baumannii isolate 1018887 measured after 24 hrs by microtiter dilution method; assay type: functional; conditions: isolate 1018887, 24 h; how it was run: as §1
[34] = test system: Acinetobacter baumannii; experiment: Antibacterial activity against Acinetobacter baumannii isolate 1017395 measured after 24 hrs by microtiter dilution method; assay type: functional; conditions: isolate 1017395, 24 h; how it was run: as §1
[35] = Therapeutic index, ratio of HC50 for human RBC to MIC for polymyxin B/colistin-resistant Acinetobacter baumannii M89951; assay type: toxicity; conditions: human red blood cells, read-out: TI; how it was run: as §3
[36] = test system: Acinetobacter baumannii; experiment: Antibacterial activity against Acinetobacter baumannii 649 measured after 24 hrs in presence of 25% human serum by microtiter dilution method; assay type: functional; conditions: Acinetobacter baumannii, 649, 24 h; how it was run: as §2
[37] = Therapeutic index, ratio of HC50 for human RBC to MIC for polymyxin B/colistin-resistant Acinetobacter baumannii M89963; assay type: toxicity; conditions: human red blood cells, read-out: TI; how it was run: as §3
[38] = test system: Acinetobacter baumannii; experiment: Antibacterial activity against Acinetobacter baumannii isolate 965463 measured after 24 hrs by microtiter dilution method; assay type: functional; conditions: isolate 965463, 24 h; how it was run: as §1

CC(=O)N[C@H](CCCCN)C(=O)N[C@H](CC(C)C)C(=O)N[C@@H](CN)C(=O)N[C@H](CO)C(=O)N[C@H](CC(C)C)C(=O)N[C@H](CC(C)C)C(=O)N[C@@H](CN)C(=O)N[C@@H](C(=O)N[C@H](CC(C)C)C(=O)N[C@H](CO)C(=O)N[C@@H](CN)C(=O)N[C@H](C)C(=O)N[C@H](C)C(=O)N[C@H](C)C(=O)N[C@H](C)C(=O)N[C@H](C)C(=O)N[C@H](CC(C)C)C(=O)N[C@@H](CN)C(=O)N[C@@H](C(=O)N[C@H](CC(C)C)C(=O)N[C@H](CC(C)C)C(=O)N[C@@H](CN)C(=O)N[C@H](C)C(=O)N[C@H](CC(C)C)C(=O)N[C@H](CO)C(=O)N[C@@H](CN)C(N)=O)[C@H](C)O)[C@H](C)O (Ac-[dK][dL][Dap][dS][dL][dL][Dap][dT][dL][dS][Dap][dA][dA][dA][dA][dA][dL][Dap][dT][dL][dL][Dap][dA][dL][dS][Dap]-NH2)
MIC [1]: 0.8 µM (≈ 2 µg/mL) | MIC [2]: 1.6 µM (≈ 4 µg/mL) | Ratio [3]: 4 - 16 | MIC [4]: 1.6 µM (≈ 4 µg/mL) | MIC [5]: 3.2 µM (≈ 8 µg/mL) | MIC [6]: 1.6 µM (≈ 4 µg/mL) | selectivity ratio [7]: 2.2 | MIC [8]: 1.6 µM (≈ 4 µg/mL) | MIC [9]: 6.4 µM (≈ 16 µg/mL) | MIC [10]: 1.6 µM (≈ 4 µg/mL) | MIC [11]: 1.6 µM (≈ 4 µg/mL) | MIC [12]: 1.6 µM (≈ 4 µg/mL) | MIC [13]: 0.8 µM (≈ 2 µg/mL) | MIC [14]: 1.6 µM (≈ 4 µg/mL) | MIC [15]: 3.2 µM (≈ 8 µg/mL) | MIC [16]: 3.2 µM (≈ 8 µg/mL) | MIC [17]: 0.8 µM (≈ 2 µg/mL) | MIC [18]: 1.6 µM (≈ 4 µg/mL) | selectivity ratio [19]: 2.2 | HC50 at 18 h [20]: 2900 nM | MIC [21]: 1.6 µM (≈ 4 µg/mL) | MIC [22]: 3.2 µM (≈ 8 µg/mL) | MIC [23]: 0.8 µM (≈ 2 µg/mL) | MIC [24]: 1.6 µM (≈ 4 µg/mL) | selectivity ratio [25]: 2.2 | MIC [26]: 0.8 µM (≈ 2 µg/mL) | selectivity ratio [27]: 2.2 | selectivity ratio [28]: 2.2 | MIC [29]: 0.8 µM (≈ 2 µg/mL) | MIC [30]: 1.6 µM (≈ 4 µg/mL) | MIC [31]: 3.2 µM (≈ 8 µg/mL) | MIC [32]: 1.6 µM (≈ 4 µg/mL) | MIC [33]: 3.2 µM (≈ 8 µg/mL) | MIC [34]: 3.2 µM (≈ 8 µg/mL) | selectivity ratio [35]: 2.2 | MIC [36]: 12.5 µM | selectivity ratio [37]: 2.2 | MIC [38]: 3.2 µM (≈ 8 µg/mL)
